Experiments:
[1] = AUC in dog at 2 mg/kg, po; assay type: ADME, organism-based, Canis lupus familiaris; conditions: in vivo
[2] = target: T1, Cytochrome P450 3A4 (Homo sapiens, UniProt P08684); assay: Inhibition of CYP3A4 (unknown origin); assay type: ADME
[3] = Volume of distribution at steady state in rat at 0.5 mg/kg, iv; assay type: ADME, organism-based; conditions: in vivo, read-out: Vdss
In short: (§1)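 Male rats given a single 0.5 mg/kg iv dose in DMSO. Unbound clearance (CLu) is total clearance divided by fu, the unbound fraction in plasma.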

[4] = Half life in rat at 0.5 mg/kg, iv; assay type: ADME, organism-based; conditions: in vivo; in short: as §1
[5] = target: T1, Cytochrome P450 3A4; assay: Induction of CYP3A4 in human hepatocytes at 10 uM relative to rifampicin
[6] = Unbound fraction in mouse plasma at 5 uM by LC-MS/MS method; assay type: ADME, cell-free
[7] = Tmax in dog at 2 mg/kg, po; assay type: ADME, organism-based, Canis lupus familiaris; conditions: in vivo
[8] = target: Sodium channel protein type 9 subunit alpha (Rattus norvegicus, UniProt O08562); assay: Inhibition of rat Nav1.7 expressed in HEK293T cells incubated for 3 to 5 mins at -125 mV holding potential by electrophysiology assay; assay type: cell-based
Chain of Sodium channel protein type 9 subunit alpha (O08562 whole entry): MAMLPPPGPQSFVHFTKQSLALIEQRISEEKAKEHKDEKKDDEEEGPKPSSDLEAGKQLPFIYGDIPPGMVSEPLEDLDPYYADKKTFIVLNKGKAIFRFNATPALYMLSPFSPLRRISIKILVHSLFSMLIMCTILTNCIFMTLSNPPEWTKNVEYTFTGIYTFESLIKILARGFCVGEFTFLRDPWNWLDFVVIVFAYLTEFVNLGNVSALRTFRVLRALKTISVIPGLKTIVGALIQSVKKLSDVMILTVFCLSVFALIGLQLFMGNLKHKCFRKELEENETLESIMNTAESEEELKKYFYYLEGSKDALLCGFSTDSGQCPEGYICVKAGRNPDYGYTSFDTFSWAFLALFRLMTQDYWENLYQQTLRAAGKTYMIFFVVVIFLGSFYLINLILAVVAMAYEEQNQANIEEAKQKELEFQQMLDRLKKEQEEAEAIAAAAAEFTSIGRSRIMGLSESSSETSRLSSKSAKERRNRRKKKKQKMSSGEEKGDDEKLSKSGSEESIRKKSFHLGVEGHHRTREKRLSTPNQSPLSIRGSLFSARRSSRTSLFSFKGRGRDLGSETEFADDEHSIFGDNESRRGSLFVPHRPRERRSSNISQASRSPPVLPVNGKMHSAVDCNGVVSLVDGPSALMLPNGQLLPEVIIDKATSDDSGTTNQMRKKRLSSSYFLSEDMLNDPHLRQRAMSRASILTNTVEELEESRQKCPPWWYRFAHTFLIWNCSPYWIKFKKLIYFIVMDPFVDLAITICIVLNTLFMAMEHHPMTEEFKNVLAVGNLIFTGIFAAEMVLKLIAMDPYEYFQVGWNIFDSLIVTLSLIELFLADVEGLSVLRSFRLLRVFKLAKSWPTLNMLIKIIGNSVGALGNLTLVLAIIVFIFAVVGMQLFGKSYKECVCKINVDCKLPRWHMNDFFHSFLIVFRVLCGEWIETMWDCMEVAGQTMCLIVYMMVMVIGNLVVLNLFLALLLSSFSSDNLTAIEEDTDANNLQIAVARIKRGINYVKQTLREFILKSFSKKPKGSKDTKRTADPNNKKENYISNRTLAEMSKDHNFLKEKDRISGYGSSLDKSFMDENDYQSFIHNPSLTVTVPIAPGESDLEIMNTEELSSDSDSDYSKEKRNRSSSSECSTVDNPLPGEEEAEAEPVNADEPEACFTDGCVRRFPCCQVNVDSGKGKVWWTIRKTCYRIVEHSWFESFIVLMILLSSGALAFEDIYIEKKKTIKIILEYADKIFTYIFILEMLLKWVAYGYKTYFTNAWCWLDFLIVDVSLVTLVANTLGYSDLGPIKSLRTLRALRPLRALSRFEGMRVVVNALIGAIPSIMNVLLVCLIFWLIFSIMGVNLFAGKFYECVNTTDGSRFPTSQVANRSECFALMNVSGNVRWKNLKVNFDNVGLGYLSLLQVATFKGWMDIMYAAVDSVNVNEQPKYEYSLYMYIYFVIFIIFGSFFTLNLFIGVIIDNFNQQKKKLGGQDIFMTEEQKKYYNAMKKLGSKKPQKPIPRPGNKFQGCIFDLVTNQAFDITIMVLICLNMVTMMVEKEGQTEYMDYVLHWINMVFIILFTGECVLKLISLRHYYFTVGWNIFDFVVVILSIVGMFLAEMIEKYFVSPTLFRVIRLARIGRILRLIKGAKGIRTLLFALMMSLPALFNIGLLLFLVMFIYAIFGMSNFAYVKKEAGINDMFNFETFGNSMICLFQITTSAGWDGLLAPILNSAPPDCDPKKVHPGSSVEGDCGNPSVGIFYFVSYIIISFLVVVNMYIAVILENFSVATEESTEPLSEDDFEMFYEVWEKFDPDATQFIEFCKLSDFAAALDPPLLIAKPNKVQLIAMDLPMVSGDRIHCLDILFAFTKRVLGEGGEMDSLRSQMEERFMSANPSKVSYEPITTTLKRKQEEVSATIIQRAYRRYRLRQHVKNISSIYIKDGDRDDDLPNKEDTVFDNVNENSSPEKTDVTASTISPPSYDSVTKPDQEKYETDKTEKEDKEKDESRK

[9] = target: Sodium channel protein type 8 subunit alpha (Homo sapiens, UniProt Q9UQD0); assay: Inhibition of human Nav1.6 expressed in HEK293 cells assessed as reduction in peak inward current by ionworks quattro electrophysiology assay; assay type: cell-based
Chain of Sodium channel protein type 8 subunit alpha (Q9UQD0 whole entry): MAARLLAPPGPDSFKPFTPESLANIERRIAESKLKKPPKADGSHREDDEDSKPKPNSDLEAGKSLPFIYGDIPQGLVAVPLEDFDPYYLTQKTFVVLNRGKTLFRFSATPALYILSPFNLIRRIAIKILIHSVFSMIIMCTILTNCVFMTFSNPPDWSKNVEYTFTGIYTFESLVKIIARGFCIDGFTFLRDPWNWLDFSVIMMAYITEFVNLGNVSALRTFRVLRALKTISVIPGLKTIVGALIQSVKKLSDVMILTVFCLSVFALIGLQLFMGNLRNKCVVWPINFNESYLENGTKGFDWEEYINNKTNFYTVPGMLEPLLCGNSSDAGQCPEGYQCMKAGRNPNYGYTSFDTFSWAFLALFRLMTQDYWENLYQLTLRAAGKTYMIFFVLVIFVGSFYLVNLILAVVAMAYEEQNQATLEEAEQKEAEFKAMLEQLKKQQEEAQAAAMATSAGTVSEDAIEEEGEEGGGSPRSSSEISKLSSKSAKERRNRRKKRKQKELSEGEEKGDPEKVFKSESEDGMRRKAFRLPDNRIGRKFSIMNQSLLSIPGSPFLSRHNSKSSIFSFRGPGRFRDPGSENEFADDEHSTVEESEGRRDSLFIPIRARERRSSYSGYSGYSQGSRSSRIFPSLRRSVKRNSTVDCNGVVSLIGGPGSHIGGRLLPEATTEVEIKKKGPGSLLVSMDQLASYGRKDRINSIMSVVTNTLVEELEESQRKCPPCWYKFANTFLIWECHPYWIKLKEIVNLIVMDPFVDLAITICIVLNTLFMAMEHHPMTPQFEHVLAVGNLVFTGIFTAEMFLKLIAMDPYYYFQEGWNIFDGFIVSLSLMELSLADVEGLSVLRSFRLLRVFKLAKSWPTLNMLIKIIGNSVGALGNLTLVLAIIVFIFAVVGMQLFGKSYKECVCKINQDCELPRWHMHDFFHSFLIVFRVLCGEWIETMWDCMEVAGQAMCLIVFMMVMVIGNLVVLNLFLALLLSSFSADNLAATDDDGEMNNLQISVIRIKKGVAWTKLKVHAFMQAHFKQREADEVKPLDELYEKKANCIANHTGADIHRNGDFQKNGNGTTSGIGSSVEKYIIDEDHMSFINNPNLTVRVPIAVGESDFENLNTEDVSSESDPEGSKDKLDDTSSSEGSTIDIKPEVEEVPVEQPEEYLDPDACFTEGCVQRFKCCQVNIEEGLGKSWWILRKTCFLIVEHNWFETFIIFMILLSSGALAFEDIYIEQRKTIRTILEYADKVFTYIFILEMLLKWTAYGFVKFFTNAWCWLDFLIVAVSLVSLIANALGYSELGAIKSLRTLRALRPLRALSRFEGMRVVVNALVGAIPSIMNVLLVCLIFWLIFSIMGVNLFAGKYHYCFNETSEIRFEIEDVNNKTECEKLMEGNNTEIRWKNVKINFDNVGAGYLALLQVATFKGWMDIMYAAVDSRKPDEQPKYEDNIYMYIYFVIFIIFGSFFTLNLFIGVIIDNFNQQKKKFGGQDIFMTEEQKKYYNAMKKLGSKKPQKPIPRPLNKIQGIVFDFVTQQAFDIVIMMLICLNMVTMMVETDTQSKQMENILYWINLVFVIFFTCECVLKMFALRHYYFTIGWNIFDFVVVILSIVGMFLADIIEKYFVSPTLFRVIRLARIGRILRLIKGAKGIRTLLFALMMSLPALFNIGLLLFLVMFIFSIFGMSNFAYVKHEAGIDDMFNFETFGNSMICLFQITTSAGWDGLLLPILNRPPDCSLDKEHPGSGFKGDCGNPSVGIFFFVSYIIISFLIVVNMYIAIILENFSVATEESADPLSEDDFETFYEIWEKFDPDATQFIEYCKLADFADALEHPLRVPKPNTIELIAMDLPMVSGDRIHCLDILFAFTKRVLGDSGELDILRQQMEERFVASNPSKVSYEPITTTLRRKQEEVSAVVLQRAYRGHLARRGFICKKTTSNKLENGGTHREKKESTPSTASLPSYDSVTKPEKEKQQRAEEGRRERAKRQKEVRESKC

[10] = Tmax in rat at 10 mg/kg, po; assay type: ADME, organism-based; conditions: in vivo
[11] = Volume of distribution at steady state in dog at 0.25 mg/kg, iv; assay type: ADME, organism-based, Canis lupus familiaris; conditions: in vivo, read-out: Vdss
In short: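 Male dogs received a single 0.25 mg/kg iv dose in DMSO. Unbound clearance (CLu) is total clearance divided by fu, the unbound fraction in plasma.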

[12] = Intrinsic clearance in rat liver microsomes at 1 uM after 1 to 40 mins in presence of NADPH by LC-MS/MS analysis; assay type: ADME, microsome; conditions: read-out: CLH
[13] = Unbound fraction in rat plasma at 5 uM by LC-MS/MS method; assay type: ADME, cell-free
[14] = test system: Rattus norvegicus; assay: Unbound clearance in rat at 0.5 mg/kg, iv; assay type: ADME, organism-based; conditions: in vivo; in short: as §1

T1 sequence (P08684 whole entry): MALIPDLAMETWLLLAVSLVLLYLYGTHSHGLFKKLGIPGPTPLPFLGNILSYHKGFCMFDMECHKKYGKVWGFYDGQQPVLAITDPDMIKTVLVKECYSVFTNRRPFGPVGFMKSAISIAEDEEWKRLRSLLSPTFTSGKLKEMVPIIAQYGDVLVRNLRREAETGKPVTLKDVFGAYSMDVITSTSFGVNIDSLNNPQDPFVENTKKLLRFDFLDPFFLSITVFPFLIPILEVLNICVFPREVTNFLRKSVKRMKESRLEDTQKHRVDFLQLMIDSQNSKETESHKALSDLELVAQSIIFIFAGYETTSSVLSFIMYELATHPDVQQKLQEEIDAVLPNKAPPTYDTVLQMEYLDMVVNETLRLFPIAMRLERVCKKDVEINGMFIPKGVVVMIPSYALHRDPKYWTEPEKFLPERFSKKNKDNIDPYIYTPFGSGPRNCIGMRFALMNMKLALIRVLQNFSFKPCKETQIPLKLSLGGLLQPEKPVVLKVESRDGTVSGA

COc1cc(-c2cccc(C(F)(F)F)c2)c(F)cc1-c1nccc2cc(S(=O)(=O)Nc3ccon3)ccc12
AUC [1]: 101 µM·h | IC50 [2]: > 15 µM | Vd [3]: 2.1 L/kg | half-life [4]: 6.2 h | Activity [5]: 7% | fraction unbound at 5 µM [6]: 0.0116 | Tmax [7]: 2 h | IC50 [8]: 4 µM | IC50 [9]: 16 µM | Tmax [10]: 6 h | Vd [11]: 0.56 L/kg | microsomal CLint at 1 µM [12]: < 14 µL/min/mg | fraction unbound at 5 µM [13]: 0.0087 | CL free [14]: 433 mL/min/kg

Reference: ChEMBL document CHEMBL4011598, “Sulfonamides as Selective NaV1.7 Inhibitors: Optimizing Potency and Pharmacokinetics While Mitigating Metabolic Liabilities” (J Med Chem, 2017)
